Measured values from ChEMBL document CHEMBL1141219, “Chemoenzymatic synthesis of a series of 4-substituted glutamate analogues and pharmacological characterization at human glutamate transporters subtypes 1-3” (J Med Chem, 2005).

What was measured:
Type in all cases: functional, cell-based
[1] = target: Excitatory amino acid transporter 1 (Homo sapiens) (UniProt P43003); assay: Binding affinity to human EAAT1 expressed in HEK293 cells in FMP (FLPR) assay
Summary of the method: (§1)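 HEK293 cells stably expressing the human transporter, seeded on poly-D-lysine plates in DMEM with 10% dialyzed FBS and G-418 for 16–24 h. Cells washed in Krebs buffer (pH 7.4), then loaded with FMP dye for 30 min at 37 °C. Read at room temperature, excitation 530 nm and emission 560 nm, for up to 1 min after substrate addition. Non-substrate inhibitors were preincubated and tested against 30 μM Glu. Seven-concentration curves from maximal responses, duplicate, at least three times.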

[2] = target: Excitatory amino acid transporter 2 (Homo sapiens) (UniProt P43004); assay: Binding affinity to human EAAT2 expressed in HEK293 cells in FMP (FLPR) assay; summary of the method: as §1
Excitatory amino acid transporter 2 (Homo sapiens), sequence (P43004 whole entry): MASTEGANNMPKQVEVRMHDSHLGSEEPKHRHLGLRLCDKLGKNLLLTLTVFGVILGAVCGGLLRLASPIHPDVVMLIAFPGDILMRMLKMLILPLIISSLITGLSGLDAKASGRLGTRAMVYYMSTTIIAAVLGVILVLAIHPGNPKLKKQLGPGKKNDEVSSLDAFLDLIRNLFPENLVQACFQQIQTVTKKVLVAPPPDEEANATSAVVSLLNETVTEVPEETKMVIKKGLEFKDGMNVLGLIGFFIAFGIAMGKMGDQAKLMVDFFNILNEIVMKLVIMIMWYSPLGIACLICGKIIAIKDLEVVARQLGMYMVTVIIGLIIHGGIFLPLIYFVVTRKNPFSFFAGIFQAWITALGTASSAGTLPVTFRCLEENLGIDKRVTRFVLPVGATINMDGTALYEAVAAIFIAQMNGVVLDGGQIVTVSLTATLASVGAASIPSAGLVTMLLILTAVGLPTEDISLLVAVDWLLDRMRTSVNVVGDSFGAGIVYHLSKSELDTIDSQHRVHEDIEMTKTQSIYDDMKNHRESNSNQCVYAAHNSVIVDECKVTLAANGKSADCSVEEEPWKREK

[3] = target: T1, Excitatory amino acid transporter 3 (Homo sapiens) (UniProt P43005); assay: Binding affinity to human EAAT3 expressed in HEK293 cells in FMP (FLPR) assay; summary of the method: as §1
T1 sequence (whole entry): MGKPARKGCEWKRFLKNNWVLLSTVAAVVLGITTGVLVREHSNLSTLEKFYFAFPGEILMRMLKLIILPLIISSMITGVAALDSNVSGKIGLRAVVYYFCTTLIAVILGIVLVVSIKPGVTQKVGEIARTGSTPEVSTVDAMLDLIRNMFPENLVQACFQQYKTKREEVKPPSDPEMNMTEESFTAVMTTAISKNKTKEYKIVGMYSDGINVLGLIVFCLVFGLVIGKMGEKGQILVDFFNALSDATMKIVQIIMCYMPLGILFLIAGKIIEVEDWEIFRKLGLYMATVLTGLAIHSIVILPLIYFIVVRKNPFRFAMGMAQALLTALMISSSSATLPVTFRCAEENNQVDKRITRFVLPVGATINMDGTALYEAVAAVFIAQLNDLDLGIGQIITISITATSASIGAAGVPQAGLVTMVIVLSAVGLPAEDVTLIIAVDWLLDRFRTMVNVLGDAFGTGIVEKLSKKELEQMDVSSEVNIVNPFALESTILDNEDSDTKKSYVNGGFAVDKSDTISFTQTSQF

Excitatory amino acid transporter 1 (Homo sapiens), sequence (P43003 whole entry): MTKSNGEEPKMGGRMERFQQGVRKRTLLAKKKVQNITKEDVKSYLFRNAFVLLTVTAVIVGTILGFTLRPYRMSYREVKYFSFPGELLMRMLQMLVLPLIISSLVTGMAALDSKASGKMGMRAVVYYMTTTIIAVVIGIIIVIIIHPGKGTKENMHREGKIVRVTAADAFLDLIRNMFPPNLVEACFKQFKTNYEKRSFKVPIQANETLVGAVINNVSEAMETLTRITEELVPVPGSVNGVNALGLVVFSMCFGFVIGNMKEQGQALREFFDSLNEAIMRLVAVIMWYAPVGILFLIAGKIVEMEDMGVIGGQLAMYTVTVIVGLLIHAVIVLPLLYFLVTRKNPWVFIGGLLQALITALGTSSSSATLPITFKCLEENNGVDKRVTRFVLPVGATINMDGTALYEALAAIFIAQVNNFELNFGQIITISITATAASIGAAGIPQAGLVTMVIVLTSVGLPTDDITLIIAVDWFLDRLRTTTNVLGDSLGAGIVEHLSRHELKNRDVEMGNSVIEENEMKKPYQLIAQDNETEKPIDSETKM

Row | pKm [1] | pKm [2] | pKm [3] | SMILES
1 | 3 | 3 | 3 | N[C@@H](C[C@@H](O)C(=O)O)C(=O)O
2 | 4.92 | – | – | C[C@H](C[C@H](N)C(=O)O)C(=O)O
3 | 4.06 | 4.21 | 4.16 | N[C@@H](C[C@H](O)C(=O)O)C(=O)O
4 | 5.04 | 4.69 | 4.61 | N[C@@H](CCC(=O)O)C(=O)O
